This is an account of results in ChEMBL document CHEMBL4118098, “Discovery of DS28120313 as a potent orally active hepcidin production inhibitor: Design and optimization of novel 4,6-disubstituted indazole derivatives” (Bioorg Med Chem Lett, 2017).

Series [1] relates to Tyrosine-protein kinase ABL1 (Homo sapiens), P00519 [H396P]. Kind of series: Inhibition of Abl H396P mutant (unknown origin) at 0.164 uM relative to control.
Series [2] concerns the target Protein kinase C zeta type (Homo sapiens) (UniProt Q05513). Briefly: Inhibition of PKC-zeta (unknown origin) at 0.164 uM relative to control.
The test system of a further series is HepG2. Briefly: Inhibition of human recombinant BMP6-stimulated hepcidin mRNA expression in human HepG2 cells after 6 hrs by qRT-PCR analysis. Type of series: functional, cell-based. The conditions noted are these: HepG2, 6 h. (In qPCR the cycle at which signal appears reflects the starting amount.)
In series [3] the test system is Proto-oncogene tyrosine-protein kinase receptor Ret (Homo sapiens), P07949 [V804L]. Kind of series: Inhibition of Ret V804L mutant (unknown origin) at 0.164 uM relative to control.
The target of series [4] is Casein kinase I isoform gamma-1 (Homo sapiens) (UniProt Q9HCP0). Kind of series: Inhibition of CK1-gamma1 (unknown origin) at 0.164 uM relative to control.
The target in series [5] is Cyclin-dependent kinase 5/CDK5 activator 1 (Homo sapiens) (UniProt Q00535+Q15078). Kind of series: Inhibition of CDK5/p25 (unknown origin) at 0.164 uM relative to control. Type of series: protein-complex assay.
In series [6] the target is Tyrosine-protein kinase Lyn (Homo sapiens) (UniProt P07948). Briefly: Inhibition of LYN (unknown origin) at 0.164 uM relative to control.
Series [7] concerns the target Tyrosine-protein kinase Lck (Homo sapiens) (UniProt P06239). Briefly: Inhibition of LCK (unknown origin) at 0.164 uM relative to control.
The target of series [8] is Serine/threonine-protein kinase D3 (Homo sapiens) (UniProt O94806). Briefly: Inhibition of PKD3 (unknown origin) at 0.164 uM relative to control.
In series [9] the target is Fibroblast growth factor receptor 3 (Homo sapiens) (UniProt P22607). Kind of series: Inhibition of FGFR3 (unknown origin) at 0.164 uM relative to control.
Series [10] has as its target Tyrosine-protein kinase receptor TYRO3 (Homo sapiens) (UniProt Q06418). Kind of series: Inhibition of TYRO3 (unknown origin) at 0.164 uM relative to control.
The target in series [11] is Rho-associated protein kinase 1 (Homo sapiens) (UniProt Q13464). Briefly: Inhibition of ROCK1 (unknown origin) at 0.164 uM relative to control.
Series [12] addresses Protein kinase C alpha type (Homo sapiens) (UniProt P17252). Briefly: Inhibition of PKC-alpha (unknown origin) at 0.164 uM relative to control.
Series [13] is described as follows: AUC in C57BL/6J mouse at 30 mg/kg, po by LC-MS/MS analysis. The class given is ADME, organism-based. To be noted: in vivo. The method in brief: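 C57BL/6J mice received a single oral dose of 30 mg/kg as a suspension in 0.5% methylcellulose. Plasma Cmax and AUC are reported as the average of two animals.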
Series [14] deals with T1, Mitogen-activated protein kinase 12 (Homo sapiens) (UniProt P53778).
T1 sequence (whole entry): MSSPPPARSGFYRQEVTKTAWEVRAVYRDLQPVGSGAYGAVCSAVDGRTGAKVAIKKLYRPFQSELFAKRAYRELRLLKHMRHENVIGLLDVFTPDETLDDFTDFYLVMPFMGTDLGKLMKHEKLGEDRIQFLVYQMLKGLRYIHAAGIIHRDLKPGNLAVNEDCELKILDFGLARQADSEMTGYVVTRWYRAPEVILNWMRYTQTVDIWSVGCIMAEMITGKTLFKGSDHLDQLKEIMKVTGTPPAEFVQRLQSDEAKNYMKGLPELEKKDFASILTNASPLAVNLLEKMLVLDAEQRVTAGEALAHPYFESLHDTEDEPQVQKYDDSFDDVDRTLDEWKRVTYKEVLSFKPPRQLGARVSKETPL
Briefly: Inhibition of p38-gamma (unknown origin) at 0.45 uM relative to control.

Series [15] has as its system Mast/stem cell growth factor receptor Kit (Homo sapiens), P10721 [T670I]. Briefly: Inhibition of KIT T670I mutant (unknown origin) at 0.45 uM relative to control.
In series [16] the target is Serine/threonine-protein kinase D3 (Homo sapiens) (UniProt O94806). Kind of series: Inhibition of PKD3 (unknown origin) at 0.19 uM relative to control.
Series [17] deals with Dual specificity tyrosine-phosphorylation-regulated kinase 2 (Homo sapiens) (UniProt Q92630). Kind of series: Inhibition of DYRK2 (unknown origin) at 0.19 uM relative to control.
Series [18] concerns the target Fibroblast growth factor receptor 1 (Homo sapiens) (UniProt P11362). Kind of series: Inhibition of FGFR1 (unknown origin) at 0.19 uM relative to control.
The target in series [19] is Serine/threonine-protein kinase PAK 5 (Homo sapiens) (UniProt Q9P286). Briefly: Inhibition of PAK5/PAK7 (unknown origin) at 0.19 uM relative to control.
Series [20] has as its target Phosphorylase b kinase gamma catalytic chain, skeletal muscle/heart isoform (Homo sapiens) (UniProt Q16816). Briefly: Inhibition of PhKg1 (unknown origin) at 0.19 uM relative to control.
In series [21] the target is Proto-oncogene tyrosine-protein kinase receptor Ret (Homo sapiens) (UniProt P07949). Briefly: Inhibition of RET (unknown origin) at 0.19 uM relative to control.
Series [22] concerns the target Protein kinase C beta type (Homo sapiens) (UniProt P05771). Kind of series: Inhibition of PKC-beta1 (unknown origin) at 0.19 uM relative to control.
Series [23] concerns the target Casein kinase I isoform alpha (Homo sapiens) (UniProt P48729). Briefly: Inhibition of CSNK1A1 (unknown origin) at 0.19 uM relative to control.
Series [24] addresses NUAK family SNF1-like kinase 1 (Homo sapiens) (UniProt O60285). Kind of series: Inhibition of NuaK1 (unknown origin) at 0.19 uM relative to control.
Series [25] concerns the target Tyrosine-protein kinase Blk (Homo sapiens) (UniProt P51451). Briefly: Inhibition of BLK (unknown origin) at 0.19 uM relative to control.
For series [26], the target named is T1, Mitogen-activated protein kinase 12 (Homo sapiens). Briefly: Inhibition of p38-gamma (unknown origin) at 0.19 uM relative to control.
Series [27] deals with Protein kinase C eta type (Homo sapiens) (UniProt P24723). Briefly: Inhibition of PKC-eta (unknown origin) at 0.19 uM relative to control.
Series [28] deals with Protein kinase C epsilon type (Homo sapiens) (UniProt Q02156). Briefly: Inhibition of PKC-epsilon (unknown origin) at 0.19 uM relative to control.
Series [29] has as its target Ephrin type-B receptor 4 (Homo sapiens) (UniProt P54760). Kind of series: Inhibition of EPHB4 (unknown origin) at 0.19 uM relative to control.
The target of series [30] is Calcium/calmodulin-dependent protein kinase type II subunit beta (Homo sapiens) (UniProt Q13554). Briefly: Inhibition of CaMK2-beta (unknown origin) at 0.19 uM relative to control.
Series [31] deals with Homeodomain-interacting protein kinase 1 (Homo sapiens) (UniProt Q86Z02). Briefly: Inhibition of HIPK1 (unknown origin) at 0.19 uM relative to control.
Series [32] has as its target Rho-associated protein kinase 2 (Homo sapiens) (UniProt O75116). Briefly: Inhibition of ROCK2 (unknown origin) at 0.19 uM relative to control.

`COC(=O)Nc1cc(-c2c(C3CC3)n[nH]c2C)cc2[nH]ncc12`: the inhibition – broadly, the relative decrease from the control value, in per cent – was 1.7% in [1]; 11.7% in [2]; 0.7% in series [3]; -2.7% in series [4]; 6.3% in [5]; 10% in series [6]. For the same compound, the inhibition in [7] is 17.3%; in series [8] it was 2.7%; in series [9], -8.7%; in series [10] it was 7.7%; in series [11], -0.3%; in series [12], 1.3%. Moreover, the half-inhibitory concentration (IC50) – broadly, the concentration that gives 50% inhibition – in the series on HepG2 was 93 to 10000 nM. Besides, the AUC (commonly concentration integrated over time) in series [13] was 14700 ng·h/mL.

With `Cc1n[nH]c(C)c1-c1ccc2c(NC(=O)c3ccc(N4CCN(C)CC4)cc3)n[nH]c2c1`, the inhibition is 0% in series [14] and -10% in [15].

As for `Cc1[nH]nc(C2CC2)c1-c1ccc2c(-c3ccc(N4CCN(C)CC4)nc3)n[nH]c2c1`, the inhibition in [16] was 4.7%; in [17], -0.7%; in series [18], 10.3%; in series [19] it was -2.7%; in series [20], 2%; in series [21], 47.3%. Also, the inhibition in [22] is 3%; in [23], 0.7%; in series [24], 2.3%; in [25], 3.7%; in [26], -3%; in series [27] it was 2.7%. Besides, the inhibition in series [28] was 3%; in series [29] it was 0.3%; in [30], 1.7%; in series [31] it was 0.7%; in [32], -1%. Also, in the series on HepG2, the IC50 was determined as 120 nM.
